Source: ChEMBL document CHEMBL2331542, “Synthesis and in vitro antibacterial activity of quinolone/naphthyridone derivatives containing 3-alkoxyimino-4-(methyl)aminopiperidine scaffolds” (2013)

How the values were obtained:
Assay type in all cases: functional
[1] = system: Escherichia coli; experiment: Antibacterial activity against extended-spectrum beta-lactamase-producing Escherichia coli isolate 12-4
How it was run: (§1)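 MIC determined in vitro by a standard technique and defined as the lowest compound concentration giving complete inhibition of bacterial growth. The Gram-positive and Gram-negative panels were tested alongside gemifloxacin, levofloxacin and ciprofloxacin reference drugs.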

[2] = system: Escherichia coli; experiment: Antibacterial activity against extended-spectrum beta-lactamase-producing Escherichia coli isolate 12-2; how it was run: as §1
[3] = system: Escherichia coli; experiment: Antibacterial activity against extended-spectrum beta-lactamase-producing Escherichia coli isolate 12-1; how it was run: as §1
[4] = system: Escherichia coli; experiment: Antibacterial activity against Escherichia coli isolate 12-5; how it was run: as §1
[5] = system: Escherichia coli; experiment: Antibacterial activity against Escherichia coli isolate 12-4; how it was run: as §1
[6] = system: Escherichia coli; experiment: Antibacterial activity against Escherichia coli isolate 12-1; how it was run: as §1
[7] = system: Escherichia coli; experiment: Antibacterial activity against Escherichia coli ATCC 25922; how it was run: as §1
[8] = system: Streptococcus pneumoniae; experiment: Antibacterial activity against Streptococcus pneumoniae isolate 12-5; how it was run: as §1
[9] = system: Streptococcus pneumoniae; experiment: Antibacterial activity against Streptococcus pneumoniae isolate 12-2; how it was run: as §1
[10] = system: Staphylococcus epidermidis; experiment: Antibacterial activity against methicillin-resistant Staphylococcus epidermidis isolate 12-35
How it was run: (§2)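 MIC determined in vitro by standard techniques, defined as the lowest compound concentration giving complete inhibition of bacterial growth. Gemifloxacin, levofloxacin and ciprofloxacin were tested alongside as reference drugs.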

[11] = system: Staphylococcus epidermidis; experiment: Antibacterial activity against methicillin-resistant Staphylococcus epidermidis isolate 12-33; how it was run: as §2
[12] = system: Staphylococcus epidermidis; experiment: Antibacterial activity against methicillin-resistant Staphylococcus epidermidis isolate 12-5; how it was run: as §2
[13] = system: Staphylococcus epidermidis; experiment: Antibacterial activity against methicillin-sensitive Staphylococcus epidermidis isolate 12-3; how it was run: as §1
[14] = system: Staphylococcus epidermidis; experiment: Antibacterial activity against methicillin-sensitive Staphylococcus epidermidis isolate 12-2; how it was run: as §1
[15] = system: Staphylococcus epidermidis; experiment: Antibacterial activity against methicillin-sensitive Staphylococcus epidermidis isolate 12-1; how it was run: as §1
[16] = system: Staphylococcus aureus; experiment: Antibacterial activity against methicillin-resistant Staphylococcus aureus isolate 12-15; how it was run: as §2
[17] = system: Staphylococcus aureus; experiment: Antibacterial activity against methicillin-resistant Staphylococcus aureus isolate 12-13; how it was run: as §2
[18] = system: Staphylococcus aureus; experiment: Antibacterial activity against methicillin-resistant Staphylococcus aureus isolate 12-3; how it was run: as §2
[19] = system: Staphylococcus aureus; experiment: Antibacterial activity against methicillin-sensitive Staphylococcus aureus isolate 12-10; how it was run: as §1
[20] = system: Staphylococcus aureus; experiment: Antibacterial activity against methicillin-sensitive Staphylococcus aureus isolate 12-7; how it was run: as §1
[21] = system: Staphylococcus aureus; experiment: Antibacterial activity against methicillin-sensitive Staphylococcus aureus isolate 12-6; how it was run: as §1
[22] = system: Staphylococcus aureus; experiment: Antibacterial activity against Staphylococcus aureus […]; how it was run: as §1
[23] = system: Pseudomonas aeruginosa; experiment: Antibacterial activity against Pseudomonas aeruginosa isolate 12-2; how it was run: as §1
[24] = system: Pseudomonas aeruginosa; experiment: Antibacterial activity against Pseudomonas aeruginosa isolate 12-1; how it was run: as §1
[25] = system: Pseudomonas aeruginosa; experiment: Antibacterial activity against Pseudomonas aeruginosa ATCC 27853; how it was run: as §1
[26] = system: Klebsiella pneumoniae; experiment: Antibacterial activity against extended-spectrum beta-lactamase-producing Klebsiella pneumoniae isolate 12-4; how it was run: as §1
[27] = system: Klebsiella pneumoniae; experiment: Antibacterial activity against extended-spectrum beta-lactamase-producing Klebsiella pneumoniae isolate 12-2; how it was run: as §1
[28] = system: Klebsiella pneumoniae; experiment: Antibacterial activity against extended-spectrum beta-lactamase-producing Klebsiella pneumoniae isolate 12-1; how it was run: as §1
[29] = system: Klebsiella pneumoniae; experiment: Antibacterial activity against Klebsiella pneumoniae isolate 12-4; how it was run: as §1
[30] = system: Klebsiella pneumoniae; experiment: Antibacterial activity against Klebsiella pneumoniae isolate 12-2; how it was run: as §1
[31] = system: Klebsiella pneumoniae; experiment: Antibacterial activity against Klebsiella pneumoniae isolate 12-1; how it was run: as §1

Measured: MIC

CO/N=C1\CN(c2nc3c(cc2F)c(=O)c(C(=O)O)cn3C2CC2)CCC1N (stereo not given)
32 µg/mL: [1] | [7] | [20] | [25]
64 µg/mL: [2]
4 µg/mL: [8] | [11]
> 128 µg/mL: [3] | [4] | [5] | [26]
0.125 µg/mL: [29]
2 µg/mL: [6] | [10] | [12] | [14] | [19]
8 µg/mL: [23] | [24] | [27] | [28]
0.5 µg/mL: [13] | [15]
0.25 µg/mL: all other assays above

CNC1CCN(c2nc3c(cc2F)c(=O)c(C(=O)O)cn3-c2ccc(F)cc2F)C/C1=N\OC (stereo not given)
0.5 µg/mL: [14]
0.06 µg/mL: [8] | [9] | [20]
64 µg/mL: [28]
8 µg/mL: [6] | [23] | [25]
> 128 µg/mL: [2] | [3] | [4] | [5]
1 µg/mL: [26] | [29] | [30] | [31]
0.015 µg/mL: [10] | [11] | [12]
4 µg/mL: [24]
0.125 µg/mL: [7] | [13] | [15] | [22]
32 µg/mL: [1] | [27]
0.03 µg/mL: all other assays above

O=C1NC2CCN(c3nc4c(cc3F)c(=O)c(C(=O)O)cn4C3CC3)CC2O1 (stereo not given)
32 µg/mL: [29]
> 128 µg/mL: [2] | [3] | [4] | [5] | [27]
8 µg/mL: [25]
16 µg/mL: [6] | [23] | [24]
0.5 µg/mL: [8] | [10] | [12] | [19]
128 µg/mL: [20] | [26] | [28]
1 µg/mL: [7] | [11] | [13] | [15] | [21] | [22]
64 µg/mL: [1]
2 µg/mL: all other assays above

CNC1CCN(c2nc3c(cc2F)c(=O)c(C(=O)O)cn3C2CC2)C/C1=N\OC (stereo not given)
4 µg/mL: [6]
1 µg/mL: [16] | [17] | [18]
0.25 µg/mL: [10] | [12] | [19] | [21]
2 µg/mL: [14] | [25]
0.06 µg/mL: [11]
> 128 µg/mL: [2] | [3] | [4] | [5]
16 µg/mL: [1] | [23] | [24] | [27] | [28]
0.125 µg/mL: [7] | [26] | [29]
0.5 µg/mL: all other assays above

CCO/N=C1\CN(c2c(F)cc3c(=O)c(C(=O)O)cn(C4CC4)c3c2OC)CCC1NC (stereo not given)
1 µg/mL: [8] | [10] | [11] | [12] | [14]
0.125 µg/mL: [19] | [22]
4 µg/mL: [30] | [31]
2 µg/mL: [29]
> 128 µg/mL: [2] | [3] | [4] | [5] | [26]
8 µg/mL: [6]
32 µg/mL: [1] | [20] | [27] | [28]
0.5 µg/mL: [13] | [15]
16 µg/mL: [7] | [23] | [24] | [25]
0.25 µg/mL: all other assays above
